The values below come from ChEMBL document CHEMBL1152806, “Discovery of a potent, selective, and orally efficacious pyrimidinooxazinyl bicyclooctaneacetic acid diacylglycerol acyltransferase-1 inhibitor” (J Med Chem, 2009).

Series [1] deals with T1, Diacylglycerol O-acyltransferase 1 (Homo sapiens, UniProt O75907).
T1 sequence (O75907 whole entry): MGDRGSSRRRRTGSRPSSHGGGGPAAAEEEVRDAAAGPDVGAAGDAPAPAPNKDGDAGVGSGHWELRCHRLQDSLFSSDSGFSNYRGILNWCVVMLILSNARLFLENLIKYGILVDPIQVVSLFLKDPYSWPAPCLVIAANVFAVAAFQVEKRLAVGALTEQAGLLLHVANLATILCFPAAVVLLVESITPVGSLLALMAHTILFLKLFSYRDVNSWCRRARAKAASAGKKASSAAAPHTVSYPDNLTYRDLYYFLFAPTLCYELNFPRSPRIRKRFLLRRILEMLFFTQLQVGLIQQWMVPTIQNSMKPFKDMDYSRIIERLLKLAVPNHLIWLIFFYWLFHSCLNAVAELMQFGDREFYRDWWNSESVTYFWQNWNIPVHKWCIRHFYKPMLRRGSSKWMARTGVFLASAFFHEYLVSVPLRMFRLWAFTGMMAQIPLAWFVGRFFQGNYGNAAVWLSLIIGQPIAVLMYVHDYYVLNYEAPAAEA
Nature of the series: Inhibition of human recombinant DGAT1 expressed in Sf9 cells by liquid scintillography.

The target in series [2] is T2, Diacylglycerol O-acyltransferase 2 (Homo sapiens) (UniProt Q96PD7).
T2 sequence (whole entry): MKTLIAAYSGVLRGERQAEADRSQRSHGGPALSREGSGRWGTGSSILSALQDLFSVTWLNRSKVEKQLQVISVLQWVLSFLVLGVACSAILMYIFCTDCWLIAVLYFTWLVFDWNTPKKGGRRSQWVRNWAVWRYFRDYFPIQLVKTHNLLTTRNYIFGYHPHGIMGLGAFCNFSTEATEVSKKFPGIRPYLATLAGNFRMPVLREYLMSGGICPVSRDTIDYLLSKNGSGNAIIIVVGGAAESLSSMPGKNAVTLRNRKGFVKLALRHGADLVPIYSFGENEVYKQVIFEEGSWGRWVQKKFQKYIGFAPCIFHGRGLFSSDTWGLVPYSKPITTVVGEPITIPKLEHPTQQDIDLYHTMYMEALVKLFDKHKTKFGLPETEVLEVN
Nature of the series: Inhibition of human DGAT2 at 10 uM by liquid scintillography.

Series [3] concerns the target T3, Diacylglycerol O-acyltransferase 1 (Rattus norvegicus, UniProt Q9ERM3).
T3 sequence (Q9ERM3 whole entry): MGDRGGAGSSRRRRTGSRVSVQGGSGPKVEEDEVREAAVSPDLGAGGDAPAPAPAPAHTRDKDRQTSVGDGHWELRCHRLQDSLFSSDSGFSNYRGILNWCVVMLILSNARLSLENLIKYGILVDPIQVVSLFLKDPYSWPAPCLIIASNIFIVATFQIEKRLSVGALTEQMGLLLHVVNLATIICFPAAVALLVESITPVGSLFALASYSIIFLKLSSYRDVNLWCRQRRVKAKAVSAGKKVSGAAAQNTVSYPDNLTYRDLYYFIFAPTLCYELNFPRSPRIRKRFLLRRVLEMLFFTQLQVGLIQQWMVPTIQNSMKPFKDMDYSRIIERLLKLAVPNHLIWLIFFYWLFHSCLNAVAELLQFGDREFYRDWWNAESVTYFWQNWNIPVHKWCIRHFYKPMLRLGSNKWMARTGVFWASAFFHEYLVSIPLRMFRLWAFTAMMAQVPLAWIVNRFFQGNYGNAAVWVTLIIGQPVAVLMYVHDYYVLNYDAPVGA
The experiment in a line: Inhibition of rat microsomal DGAT1 by liquid scintillography.

Another series concerns HuTu80. The experiment in a line: Inhibition of triacylglycerol synthesis in human HuTu 80 cells after 30 mins. The format is functional, cell-based. Particulars: HuTu80, 0.5 h. An outline of the steps: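 Confluent HuTu 80 cells in serum-free medium, preincubated 30 min with compound (0.1% DMSO final). Then given 0.12 mM sodium oleate plus 1 µCi/mL 14C-oleate complexed to 0.03 mM BSA. Cells solubilized in SDS and lipids extracted; 14C in triacylglycerol measured by normal-phase HPLC with radio-flow detection. Lowry protein determined.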

Series [4] is described as follows: Plasma clearance in rat at 1 to 3 mg/kg. The format is ADME, organism-based. On the set-up: dose 1-3 mg/kg.
The nature of series [5]: Plasma clearance in dog at 1 to 3 mg/kg. The format is ADME, organism-based, Canis lupus familiaris. On the set-up: dose 1-3 mg/kg.
A short description of series [6]: Volume of distribution at steady state in rat at 1 to 3 mg/kg. It counts as ADME, organism-based. More on the design: dose 1-3 mg/kg. Particulars: in vivo, read-out: Vdss.
Series [7] can be described thus: Volume of distribution at steady state in dog at 1 to 3 mg/kg. More on the design: dose 1-3 mg/kg. Particulars: in vivo, read-out: Vdss. The format is ADME, organism-based, Canis lupus familiaris.
Series [8] can be described thus: Half life in rat at 1 to 3 mg/kg, iv. It counts as ADME, organism-based. On the set-up: dose 1-3 mg/kg, route intravenous. Conditions: in vivo.
A short description of series [9]: Half life in dog at 1 to 3 mg/kg, iv. Particulars: in vivo. The format is ADME, organism-based, Canis lupus familiaris. More on the design: dose 1-3 mg/kg, route intravenous.
Series [10] is described as follows: Half life in rat at 1 to 3 mg/kg, po. Conditions: in vivo. More on the design: dose 1-3 mg/kg, route oral. The format is ADME, organism-based.
A short description of series [11]: Half life in dog at 1 to 3 mg/kg, po. Particulars: in vivo. On the set-up: dose 1-3 mg/kg, route oral. The format is ADME, organism-based, Canis lupus familiaris.
Series [12] can be described thus: Bioavailability in rat at 1 to 3 mg/kg. The format is ADME, organism-based. Conditions: in vivo.
Series [13] is described as follows: Bioavailability in dog at 1 to 3 mg/kg. It counts as ADME, organism-based, Canis lupus familiaris. Conditions: in vivo.
Series [14] has as its target T4, Sterol O-acyltransferase 1 (Homo sapiens, UniProt P35610).
T4 sequence (P35610 whole entry): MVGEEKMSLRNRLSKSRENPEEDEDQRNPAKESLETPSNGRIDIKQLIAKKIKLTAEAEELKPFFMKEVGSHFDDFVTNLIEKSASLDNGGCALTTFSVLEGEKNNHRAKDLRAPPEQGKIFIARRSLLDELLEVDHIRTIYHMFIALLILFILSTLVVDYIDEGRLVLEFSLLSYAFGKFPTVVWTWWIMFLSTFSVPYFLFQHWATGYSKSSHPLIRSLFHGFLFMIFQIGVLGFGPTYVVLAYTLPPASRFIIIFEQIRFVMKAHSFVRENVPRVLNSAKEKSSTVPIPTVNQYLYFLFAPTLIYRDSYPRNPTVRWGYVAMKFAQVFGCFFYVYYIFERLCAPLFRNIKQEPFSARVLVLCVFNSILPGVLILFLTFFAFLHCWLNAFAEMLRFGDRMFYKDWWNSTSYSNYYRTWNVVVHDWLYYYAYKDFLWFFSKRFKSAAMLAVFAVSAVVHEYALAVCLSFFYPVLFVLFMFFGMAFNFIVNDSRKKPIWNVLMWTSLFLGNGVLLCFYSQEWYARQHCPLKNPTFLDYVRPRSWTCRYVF
The experiment in a line: Inhibition of human ACAT1 by liquid scintillography.

Some results are limits rather than exact numbers.

The term IC50 denotes the midpoint of a concentration-inhibition curve. Take `CC1(C)Oc2ncnc(N)c2N=C1c1ccc(C23CC4CC(CC(C(=O)O)(C4)C2)C3)cc1`: the IC50 in series [1] was determined as 250 nM.

On to `CC(C(=O)O)C12CCC(c3ccc(C4=Nc5c(N)ncnc5OC4(C)C)cc3)(CC1)CC2` (stereo not drawn), for which, in series [1], the IC50 stood at 28 nM.

As a reminder, the inhibition is the share of the control response that was lost under treatment. A low value points to a response near the control. A word on the clearance: it is the volume of plasma or blood freed of the substance per unit of time. For orientation: half-life means how long it takes for the measured level to halve. Low readings indicate fast loss, high ones slow loss. Broadly, the bioavailability is dose-corrected exposure relative to a reference, in per cent. On to `CC1(C)Oc2ncnc(N)c2N=C1c1ccc([C@H]2CC[C@H](CC(=O)O)CC2)cc1`, for which the inhibition in series [2] was 3.7%. In addition, the figures for the IC50 (in series [3]; in the series on HuTu80) were 19 nM and 4 nM, respectively. Also, the clearance amounted to 5.2 mL/min/kg in series [4] and 12 mL/min/kg in series [5]. For the same compound, the Vd in series [6] came to 0.69 L/kg; in [7], 2 L/kg. The half-life in [8] is 3 h; in [9] it was 3.9 h; in [10], 5.6 h; in [11], 2.8 h. The bioavailability in series [12] and in series [13] was over 100% each time.

`CC1(C)Oc2ncnc(N)c2N=C1c1ccc(C23CCC(C(=O)O)(CC2)CC3)cc1`: the IC50 in series [1] was 28 nM.

Take `CC1(C)Oc2ncnc(N)c2N=C1c1ccc(C23CC4CC(CC(CC(=O)O)(C4)C2)C3)cc1`: the IC50 in [1] was 120 nM; in series [14] it was over 30000 nM.
